DDE Tn6 FP inh – inhibitors of Tn6 peptide binding to human fibrin DD(E). inhibition, % at 8.3 µM. hit rate 0.21% among 370,000. Fibrin DD(E) TRITC-Tn6 fluorescence polarization displacement. P02675. AID 720509;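 active = inhibition above a per-campaign cutoff: mean of compounds within control limits plus 3 SD, cut at about 15% in these data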;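 also: 0% = median of all compound wells on the plate and 100% = blocking peptide control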
Rtt109 Vps75 – C. albicans Rtt109 histone acetyltransferase inhibition. inhibition, % at 34.9 µM. AID 540336. Q5AAJ8. hit rate 0.16% among 330,000. purified Rtt109/Vps75, ThioGlo CoA-SH fluorescence, 4 h;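 active = inhibition of at least 50% in every replicate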
Tn7 DDE FP – inhibitors of Tn7 peptide binding to human fibrin DD(E); FP displacement of FITC-Tn7 peptide from fibrin DD(E); 0% = median of compound wells per plate; inhibition, % at 8.3 µM; hit rate 0.13% among 370,000; AID 720508;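 active = inhibition above the mean of compounds falling within the control limits plus 3 SD of them, cut at about 14% in these data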;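 also: 0% = plate median of compound wells and 100% = 10 µM Aha-Tn7 peptide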
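Assay system: human fibrin DD(E) protein / Input: 2 µM fibrin DD(E) / Benchmarks: high control of 10 µM Aha-Tn7 peptide / Measured by: fluorescence polarization of the labelled Tn7 tracer / Medium: Tris buffer with calcium and detergent, pH 7.8 / Timing: 10 min compound pre-incubation, 3 h probe incubation at room temperature / Repeats: one replicate per compound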
Keap1-Nrf2 PPI – disrupts human Keap1 binding to Nrf2 peptide. Keap1 Kelch-Nrf2 peptide fluorescence polarization, 1536-well. inhibition, % at 9.4 µM. hit rate 0.15% among 340,000. AID 504523; in the data active = inhibition above about 12%;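 also: human Keap1 Kelch domain with fluorescein labeled Nrf2 9mer peptide probe; 0% = neutral control wells and 100% = peptide positive control; higher means more block of Keap1 binding to Nrf2 peptide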
Target sequence (Q14145 whole entry, looked up, the tested form may be a part): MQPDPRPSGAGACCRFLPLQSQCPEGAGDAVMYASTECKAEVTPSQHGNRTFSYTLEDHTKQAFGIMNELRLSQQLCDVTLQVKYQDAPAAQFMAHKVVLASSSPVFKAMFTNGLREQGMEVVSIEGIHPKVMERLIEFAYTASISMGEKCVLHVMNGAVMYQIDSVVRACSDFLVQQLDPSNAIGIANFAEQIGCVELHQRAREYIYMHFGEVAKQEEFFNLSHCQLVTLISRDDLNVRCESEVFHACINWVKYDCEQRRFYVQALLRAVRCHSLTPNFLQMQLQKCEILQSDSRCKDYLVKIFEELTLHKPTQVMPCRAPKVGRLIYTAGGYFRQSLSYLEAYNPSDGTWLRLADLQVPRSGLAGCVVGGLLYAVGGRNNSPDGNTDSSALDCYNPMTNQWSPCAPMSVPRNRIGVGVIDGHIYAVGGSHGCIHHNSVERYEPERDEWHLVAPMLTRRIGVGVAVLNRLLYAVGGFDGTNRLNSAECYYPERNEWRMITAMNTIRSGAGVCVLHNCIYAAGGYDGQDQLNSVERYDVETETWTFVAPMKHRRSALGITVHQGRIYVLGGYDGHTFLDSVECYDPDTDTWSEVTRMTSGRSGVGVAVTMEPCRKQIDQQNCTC
C-LANA FP – KSHV C-LANA DNA binding inhibition; hit rate 0.078% among 340,000; inhibition, % at 9 µM; AID 504423; MBP-C-LANA/FAM-LBS DNA binding, fluorescence polarization;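 active = highest replicate inhibition at or above 60% at 9 µM, even if other replicates fall short; inactive = all replicates below 60% inhibition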;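 also: 0% = neutral control wells and 100% = 4 µM acridine orange control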
Keap1 Kelch bind – Keap1 (human) Kelch domain binding; shares compounds with Keap1-Nrf2 PPI; Keap1 Kelch thermal shift, delta Tm; stronger effect = higher value; max delta Tm, degrees C; hit rate 8% among 400; AID 651823; in the data active = max delta Tm above about 0.48 degrees C
Tn7 DDE conf – confirmation of inhibitors of Tn7 binding to human fibrin DD(E) | shares compounds with Tn7 DDE FP | FP displacement of TRITC-Tn7 peptide from DD(E); 0% set at plate's compound-well median | inhibition, % at 8.3 µM | hit rate 5% among 460 | AID 720628;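 active = inhibition above the campaign cutoff, the mean of compounds within control limits plus 3 SD, cut at about 14% in these data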;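 also: 100% = median FP of high control wells holding Aha-Tn7 inhibitor peptide; displacers lower polarization since freed probe rises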
Tn7 DDE ctr – DD(E)-Tn7 binding inhibition, counter-screen; shares compounds with Tn7 DDE FP; fibrin DD(E), TRITC-Tn7 probe displacement, fluorescence polarization; inhibition, % at 8.3 µM; hit rate 3% among 460;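 active = inhibition above the cutoff, the mean of compounds lying between the control bounds plus 3 SD of those compounds, cut at about 17% in these data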;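 also: 0% = median of compound sample wells and 100% = excess unlabeled Aha-Tn7 peptide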
Tn6 DDE ctr – DD(E)-Tn6 binding inhibition, counter-screen; shares compounds with DDE Tn6 FP inh; Fibrin DD(E), TRITC-Tn6 fluorescence polarization displacement; 0% = median of compound wells, not DMSO; inhibition, % at 8.3 µM; hit rate 2% among 680;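 active = inhibition above the mean of test compounds lying between the control limits plus 3 SD of those, cut at about 14% in these data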;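 also: 0% = median of compound wells and 100% = wells with Aha-Tn7 blocking peptide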
Tn6 DDE conf – DD(E)-Tn6 binding inhibition, FP confirmation | shares compounds with DDE Tn6 FP inh | FP displacement of TRITC-Tn6 peptide from DD(E); 0% = per-plate median of test wells | inhibition, % at 8.3 µM | hit rate 10% among 680;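 active = inhibition above the mean of compounds lying within the control limits plus 3 SD, cut at about 16% in these data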;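 also: 100% = high control wells holding a competing inhibitor peptide at 10 µM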
The depositor's hits bear a star; x = no result shown; + = active, no number. Compounds with a hit are over-represented: about 0.6% of the library has one in this group of screens.

SMILES	DDE Tn6 FP inh	Rtt109 Vps75	Tn7 DDE FP	Keap1-Nrf2 PPI	C-LANA FP	Tn7 DDE conf	Tn7 DDE ctr	Tn6 DDE ctr	Tn6 DDE conf	others
CCOC(=O)CC[C@@H]1CC[C@]2(CCCN(Cc3ccncc3)C2)O1	-2	x	-1	x	x	x	x	x	x
N#CCC[C@@H]1CC[C@]2(CCCN(Cc3ccncc3)C2)O1	1	x	9	x	x	x	x	x	x
COc1cccc2c1C(=O)c1c(O)c3c(c(O)c1C2=O)CC(O)(C(C)=NO)CC3OC1CC(N)C(O)C(C)O1 (stereo not given)	+	0	21*	5	114*	-18	93*	-18	93*
O=C(NCCN1CCC2(CC1)C(=O)NCN2c1ccccc1)c1ccc(F)c(F)c1	2	x	2	x	x	x	x	x	x
CCOC(=O)CC[C@@H]1CC[C@]2(CCCN(Cc3ccccn3)C2)O1	-4	x	-4	x	x	x	x	x	x
FC(F)(F)c1cccc(NC2=NCCCS2)c1	6	-3	14*	2	3	-5	-8	x	x
O=[N+]([O-])c1ccc(N2CCCCCC2)c2nonc12	85*	-12	-5	-42	49	x	x	-17	66*
O=[N+]([O-])c1ccc(NCc2ccccc2)c2nonc12	21*	x	61*	x	x	46*	27*	46*	27*
CCNC(=O)C1OC(n2cnc3c(N)ncnc32)C(O)C1O (stereo not given)	16*	-7	8	0	1	x	x	-7	-10
Nc1ccc2nonc2c1[N+](=O)[O-]	0	-4	20*	52*	80*	2	-2	x	x	Keap1 Kelch bind=-0.08
Cc1cc(O)c2c(c1)C(=O)[C@@]13C(=C2O)C(=O)[C@H]2C(O)[C@@H]1[C@H]1C(O)[C@@H]3C(=O)C3=C(O)c4c(O)cc(C)cc4C(=O)[C@@]312 (stereo not given in full)	4	x	-8	x	x	x	x	x	x
Cc1cc2c(C(F)(F)F)cc(=O)oc2c2c1NCCC2	6	-3	5	8	2	x	x	x	x
O=c1cc(C(F)(F)F)c2cc3c4c(c2o1)CCCN4CCC3	13	-5	33*	14*	19	4	10	x	x	Keap1 Kelch bind=-0.05
COc1ccc(Cc2cn(C)c(N)n2)cc1	-2	x	3	x	x	x	x	x	x
CC(c1ccccc1)n1cc(C(=O)NC2CCCC2)nn1 (stereo not given)	2	x	2	x	x	x	x	x	x
Nc1ccc2ccc3cccc[n+]3c2c1	5	0	70*	138*	152*	25*	-11	x	x
CC(C)(C)NC(=O)CN1C(=O)[C@@H](Cc2c[nH]c3ccccc23)N=C(c2ccccc2)c2ccccc21	-1	x	2	x	x	x	x	x	x
C[n+]1c(-c2ccccc2)c2cc(N)ccc2c2ccc(N)cc21	49*	45	22*	7	21	5	124*	5	124*

Assay outcomes deposited in PubChem by several laboratories.
